In ChEMBL document CHEMBL4610003 (Bioorg Med Chem, 2020):
In brackets after ≈: the same amount, converted by molar mass.

Tests used:
[1] = tested on: Mycobacterium tuberculosis; assay: Antimycobacterial activity against Mycobacterium tuberculosis H37Rv assessed as bacterial growth inhibition incubated for 10 days under anerobic condition followed by incubation under ambient gaseous condition for […] by low oxygen recovery assay; type: functional
Outline: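 Read-out is MIC90, the lowest concentration giving 90% growth inhibition of M.tb H37Rv, in µg/mL. Bacteria were held under non-replicating, low-oxygen conditions (LORA).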

[2] = tested on: Mycobacterium tuberculosis; assay: Antimycobacterial activity against Mycobacterium tuberculosis H37Rv assessed as bacterial growth inhibition under replicating, aerobic condition by microplate Alamar blue assay; type: functional
Outline: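 Read-out is MIC90, the lowest concentration giving 90% growth inhibition of M.tb H37Rv, in µg/mL. Bacteria were grown under aerobic, replicating conditions (MABA).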

[3] = target: Voltage-gated inwardly rectifying potassium channel KCNH2 (Homo sapiens, UniProt Q12809); assay: Inhibition of human ERG
Vero = assay: Cytotoxicity against African green monkey Vero cells assessed as reduction in cell viability incubated for 72 hrs by […] assay; type: cell-based; conditions: Chlorocebus sabaeus
[4] = Intrinsic clearance in mouse liver microsomes assessed per mg protein; type: ADME, Microsome; conditions: read-out: CLH
Outline: (§1)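 Clearance of compound by human or mouse liver microsomes, expressed as µL/min/mg protein.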

[5] = Clearance in CD-1 mouse at 2 to 3 mg/kg, iv administered as single bolus dose; type: ADME, organism-based; conditions: in vivo
Outline: (§2)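 Male CD-1 mice received a single intravenous bolus at 2–3 mg/kg. Reported values are IV clearance and the apparent volume of distribution during the terminal phase, in L/kg.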

[6] = Apparent volume of distribution during terminal phase in CD-1 mouse at 2 to 3 mg/kg, iv administered as single bolus dose; type: ADME, organism-based; conditions: in vivo; outline: as §2
[7] = Oral bioavailability in CD-1 mouse at 10 mg/kg administered via gavage as single dose; type: ADME, organism-based; conditions: in vivo
[8] = Intrinsic clearance in human liver microsomes assessed per mg protein; type: ADME, Microsome; conditions: read-out: CLH; outline: as §1
[9] = AUC (0 to infinity) in CD-1 mouse at 10 mg/kg, po via gavage administered as single dose; type: ADME, organism-based; set-up: dose 10 mg/kg, route oral, time infinity; conditions: in vivo
Outline: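 Male CD-1 mice given a single 10 mg/kg dose by oral gavage. Exposure is reported as area under the curve from 0 to infinity in µg*h/mL.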

Voltage-gated inwardly rectifying potassium channel KCNH2, sequence (Q12809 whole entry): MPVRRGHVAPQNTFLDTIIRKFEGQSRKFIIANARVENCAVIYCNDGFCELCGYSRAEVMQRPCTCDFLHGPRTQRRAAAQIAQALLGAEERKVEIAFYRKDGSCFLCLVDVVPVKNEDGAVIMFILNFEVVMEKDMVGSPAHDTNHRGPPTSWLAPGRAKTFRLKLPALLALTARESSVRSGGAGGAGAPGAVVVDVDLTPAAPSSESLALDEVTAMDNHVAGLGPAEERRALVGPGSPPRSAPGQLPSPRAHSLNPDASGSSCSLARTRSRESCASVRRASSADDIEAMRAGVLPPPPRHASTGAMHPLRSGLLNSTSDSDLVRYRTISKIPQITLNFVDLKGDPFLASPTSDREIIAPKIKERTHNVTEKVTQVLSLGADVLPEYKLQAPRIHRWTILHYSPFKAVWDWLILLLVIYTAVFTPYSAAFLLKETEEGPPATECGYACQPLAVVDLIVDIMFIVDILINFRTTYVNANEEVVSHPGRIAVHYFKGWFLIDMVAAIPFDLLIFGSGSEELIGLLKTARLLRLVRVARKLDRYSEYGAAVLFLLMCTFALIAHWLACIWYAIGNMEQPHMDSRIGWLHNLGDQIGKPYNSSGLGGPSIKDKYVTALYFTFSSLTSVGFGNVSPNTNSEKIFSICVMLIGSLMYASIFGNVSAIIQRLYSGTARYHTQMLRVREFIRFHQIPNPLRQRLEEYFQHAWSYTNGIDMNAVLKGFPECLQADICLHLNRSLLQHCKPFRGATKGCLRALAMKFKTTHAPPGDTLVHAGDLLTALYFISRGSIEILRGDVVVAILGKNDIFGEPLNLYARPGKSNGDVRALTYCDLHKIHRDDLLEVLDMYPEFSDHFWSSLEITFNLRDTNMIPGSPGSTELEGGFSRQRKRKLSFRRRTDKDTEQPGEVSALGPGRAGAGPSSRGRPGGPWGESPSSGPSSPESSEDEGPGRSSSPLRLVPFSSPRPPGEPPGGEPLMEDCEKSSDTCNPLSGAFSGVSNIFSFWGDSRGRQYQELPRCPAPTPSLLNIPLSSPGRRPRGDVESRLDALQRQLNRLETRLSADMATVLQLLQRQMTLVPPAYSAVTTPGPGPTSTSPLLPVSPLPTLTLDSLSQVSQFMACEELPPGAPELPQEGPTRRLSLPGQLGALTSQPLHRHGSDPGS

| Compound | MIC90 [1] [µg/mL] | MIC90 [2] [µg/mL] | IC50 [3] [µM] | IC50 (Vero) [µg/mL] | microsomal CLint [4] [µL/min/mg] | clearance [5] [mL/min/kg] | Vz/F [6] [L/kg] | bioavailability [7] [%] | microsomal CLint [8] [µL/min/mg] | AUC(0-inf) [9] [ng·h/mL] |
| --- | --- | --- | --- | --- | --- | --- | --- | --- | --- | --- |
| CCSc1cc([C@](O)(CCN(C)C)[C@@H](c2cc3cc(Br)ccc3nc2OC)c2ccnc(OC)c2OC)cc(SCC)n1 (racemic) | 0.21 (≈ 0.305 µM) | 0.04 (≈ 0.0582 µM) | 9.2 |  |  |  |  |  |  |  |
| CCSc1cc([C@](O)(CCN(C)C)[C@@H](c2cc3cc(Br)ccc3nc2OC)c2ccnc(OC)c2OC)cc(N(C)C)n1 (racemic) | 0.57 (≈ 0.85 µM) | 0.04 (≈ 0.0596 µM) | > 10 |  |  |  |  |  |  |  |
| CCOc1cc([C@](O)(CCN(C)C)[C@@H](c2cc3cc(Br)ccc3nc2OC)c2ccnc(OC)c2OC)cc(OC(C)C)n1 (racemic) | < 0.02 | < 0.02 |  | > 10 | 1.6 | 3.1 | 9.1 | 58 | 1.8 | 32000 |
| COc1nc2ccc(Br)cc2cc1[C@@H](c1ccnc(OC)c1OC)[C@@](O)(CCN(C)C)c1cc(SC)nc(SC)c1 (racemic) | < 0.02 | < 0.02 | 2.8 | > 10 | 10 | 18 | 64 | 41 | 8.8 | 3900 |
| COc1cc([C@](O)(CCN(C)C)[C@@H](c2cc3cc(C#N)ccc3nc2OC)c2cccc(OC)c2F)cc(SC)n1 (racemic) | 0.04 (≈ 0.0694 µM) | 0.02 (≈ 0.0347 µM) | > 10 | > 10 | 36 | 42 | 54 | 28 | 16 | 1100 |
| COc1cc([C@](O)(CCN(C)C)[C@@H](c2cc3cc(C#N)ccc3nc2OC)c2cccc(C)c2F)cc(OC(F)F)n1 (racemic) | 0.03 (≈ 0.0517 µM) | 0.01 (≈ 0.0172 µM) | > 30 | > 10 | 5.9 | 13 | 38 | 66 | 0.6 | 8600 |
| COc1cc([C@](O)(CCN(C)C)[C@@H](c2cc3cc(C#N)ccc3nc2OC)c2cccc(OC)c2F)cc(OC(F)F)n1 (racemic) | < 0.02 | < 0.02 |  |  |  |  |  |  |  |  |
| CCOc1cc([C@](O)(CCN(C)C)[C@@H](c2cc3cc(Br)ccc3nc2OC)c2cccc(OC)c2F)cc(OC)n1 (racemic) | < 0.01 | < 0.01 | > 30 | > 10 | 14 | 19 | 51 | 46 | 4.1 | 4000 |
| CCSc1cc([C@](O)(CCN(C)C)[C@@H](c2cc3cc(Br)ccc3nc2OC)c2cccc(OC)c2F)cc(SCC)n1 (racemic) | < 0.02 | < 0.02 | > 10 | 6.5 (≈ 9.63 µM) | 12 | 3.6 | 14 | 25 | 4.9 | 11900 |
| CCOc1cc([C@](O)(CCN(C)C)[C@H](c2cccc(C)c2)c2cc3cc(Br)ccc3nc2OC)cc(OC)n1 (racemic) | < 0.02 | < 0.02 | > 10 | > 10 | 7.8 | 12 | 45 | 65 | 4.4 | 9400 |
| CCOc1cc([C@](O)(CCN(C)C)[C@@H](c2cc3cc(Br)ccc3nc2OC)c2ccnc(OC)c2OC)cc(OC)n1 (racemic) | < 0.02 | < 0.02 | 3.3 | > 10 | 7.6 | 9.5 | 28 | 70 | 3.8 | 12700 |
| CCSc1cc([C@](O)(CCN(C)C)[C@@H](c2cc3cc(C#N)ccc3nc2OC)c2cccc(C)c2F)cc(SCC)n1 (racemic) | 0.06 (≈ 0.0992 µM) | < 0.02 | > 10 | > 10 | 33 | 9.4 | 41 | 22 | 9.1 | 4000 |
| COc1cc([C@](O)(CCN(C)C)[C@@H](c2cc3cc(Br)ccc3nc2OC)c2cccc(OC)c2F)cc(OC(F)F)n1 (racemic) | < 0.02 | 0.04 (≈ 0.0615 µM) | > 30 | > 10 | 6.4 | 9.7 | 18 | 83 | 0.1 | 14400 |
| CCS(=O)(=O)c1cc([C@](O)(CCN(C)C)[C@@H](c2cc3cc(C#N)ccc3nc2OC)c2ccnc(OC)c2OC)cc(S(=O)(=O)CC)n1 (racemic) | 5 (≈ 7.17 µM) | 4.4 (≈ 6.31 µM) |  |  |  |  |  |  |  |  |
| COc1cc([C@](O)(CCN(C)C)[C@@H](c2cc3cc(C#N)ccc3nc2OC)c2ccnc(OC)c2OC)cc(N(C)C)n1 (racemic) | 0.06 (≈ 0.102 µM) | 0.06 (≈ 0.102 µM) | 3.4 | > 10 | 16 | 26 | 14 | 50 | 8.4 | 3300 |
| COc1cc([C@](O)(CCN(C)C)[C@@H](c2cc3cc(C#N)ccc3nc2OC)c2ccnc(OC)c2OC)cc(OC(F)F)n1 (racemic) | 0.04 (≈ 0.0656 µM) | < 0.02 | 7 | > 10 | 11 | 24 | 40 | 43 | 2.5 | 3000 |
| COc1cc([C@](O)(CCN(C)C)[C@@H](c2cc3cc(Br)ccc3nc2OC)c2ccnc(OC)c2OC)cc(N(C)C)n1 (racemic) | 0.02 (≈ 0.0312 µM) | 0.45 (≈ 0.702 µM) |  |  |  |  |  |  |  |  |
| COc1cccc([C@H](c2cc3cc(Br)ccc3nc2OC)[C@@](O)(CCN(C)C)c2cc(SC)nc(SC)c2)c1F (racemic) | < 0.02 | < 0.02 | > 10 | 9.6 (≈ 14.8 µM) | 17 | 13 | 15 | 66 | 3.4 | 8400 |
| COc1cc([C@](O)(CCN(C)C)[C@@H](c2cc3cc(Br)ccc3nc2OC)c2cccc(OC)c2F)cc(OC(C)C)n1 (racemic) | 0.03 (≈ 0.0467 µM) | < 0.02 | > 30 | > 10 | 6 | 8.9 | 34 | 43 | 3.4 | 9000 |
| CCSc1cc([C@](O)(CCN(C)C)[C@@H](c2cc3cc(C#N)ccc3nc2OC)c2ccnc(OC)c2OC)cc(SCC)n1 (racemic) | 0.03 (≈ 0.0473 µM) | 0.06 (≈ 0.0947 µM) | 1.5 |  |  |  |  |  |  |  |
| COc1cccc([C@H](c2cc3cc(C#N)ccc3nc2OC)[C@@](O)(CCN(C)C)c2cc(SC)nc(SC)c2)c1F (racemic) | 0.05 (≈ 0.0844 µM) | 0.03 (≈ 0.0506 µM) | 5.1 | > 10 | 20 | 44 | 53 | 28 | 15 | 1100 |
| COc1nc2ccc(C#N)cc2cc1[C@@H](c1cccc(C)c1F)[C@@](O)(CCN(C)C)c1cc(SC)nc(SC)c1 (racemic) | 0.17 (≈ 0.295 µM) | 0.02 (≈ 0.0347 µM) | > 10 | > 10 | 13 | 22 | 79 | 31 | 9.2 | 2400 |
| CCCOc1cc([C@](O)(CCN(C)C)[C@@H](c2cc3cc(Br)ccc3nc2OC)c2ccnc(OC)c2OC)cc(OC)n1 (racemic) | 0.06 (≈ 0.0915 µM) | 0.01 (≈ 0.0153 µM) |  | > 10 | 6.5 | 6.9 | 44 | 50 | 8.2 | 10900 |
| COc1cc([C@](O)(CCN(C)C)[C@H](c2cccc(C)c2)c2cc3cc(Br)ccc3nc2OC)cc(OC(C)C)n1 (racemic) | 0.01 (≈ 0.0164 µM) | 0.01 (≈ 0.0164 µM) | > 10 |  |  |  |  |  |  |  |
| COc1cc([C@](O)(CCN(C)C)[C@@H](c2cc3cc(Br)ccc3nc2OC)c2cccc(OC)c2F)cc(S(C)(=O)=O)n1 (racemic) | 0.73 (≈ 1.1 µM) | 0.46 (≈ 0.694 µM) | 1.8 |  |  |  |  |  |  |  |
| CCSc1cc([C@](O)(CCN(C)C)[C@@H](c2cc3cc(C#N)ccc3nc2OC)c2cccc3c2OCO3)cc(SCC)n1 (racemic) | 0.05 (≈ 0.0811 µM) | < 0.02 | > 10 |  |  |  |  |  |  |  |
| CCCOc1cc([C@](O)(CCN(C)C)[C@H](c2cccc(C)c2)c2cc3cc(Br)ccc3nc2OC)cc(OC)n1 (racemic) | 0.02 (≈ 0.0329 µM) | 0.01 (≈ 0.0164 µM) | > 10 |  |  |  |  |  |  |  |
